# Measured values from ChEMBL document CHEMBL3351780, “Novel hybrids of metronidazole and quinolones: synthesis, bioactive evaluation, cytotoxicity, preliminary antimicrobial mechanism and effect of metal ions on their transportation by human serum albumin” (Eur J Med Chem, 2014).
# Activity calls are given as the source filed them. The rule behind the calls is not given here.
# Tests used:
# Candida albicans = test: Antifungal activity against Candida albicans ATCC 76615 after 24 hrs by microbroth dilution method; format: functional; details: ATCC 76615, 24 h
# Procedure, shortened: (§1)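 Spore suspension prepared in sterile distilled water from one-day-old cultures on Sabouraud agar, final 1-5 x 10^3 spores/mL. Compounds were serially diluted in RPMI 1640 to give eleven dilutions. Incubation at 35 °C for 24 h. Growth read visually and spectrophotometrically, in triplicate. MIC is the lowest concentration with complete inhibition.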
# [1] = Octanol-water partition co-efficient, log P of the compound by shake flask method; format: physicochemical
# Saccharomyces cerevisiae = test: Antifungal activity against Saccharomyces cerevisiae after 24 hrs by microbroth dilution method; format: functional; procedure, shortened: as §1
# Escherichia coli = test: Antibacterial activity against Escherichia coli DH52 by two-fold serial dilution method; format: functional
# Procedure, shortened: (§2)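 Standard two-fold serial dilution in 96-well microtest plates following NCCLS. Top dilutions printed as 32, 16, 8, 4, 2, 1, 0.5 ug/mL. Wells inoculated and held at 37 °C for 24 h. Growth judged visually and by spectrophotometer, in triplicate. MIC is the lowest concentration giving complete growth inhibition.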
# Streptococcus pneumoniae = test: Antibacterial activity against Streptococcus pneumoniae by two-fold serial dilution method; format: functional; procedure, shortened: as §2
# Bacillus spizizenii = test: Antibacterial activity against Bacillus subtilis ATCC 6633 by two-fold serial dilution method; format: functional; procedure, shortened: as §2
# [2] = Antibacterial activity against Eberthella typhosa by two-fold serial dilution method; format: functional
# Procedure, shortened: (§3)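 MIC read as the lowest concentration giving complete growth inhibition. Two-fold serial dilutions were made in 96-well plates following NCCLS, giving a series down to 0.5 µg/mL (…32, 16, 8, 4, 2, 1, 0.5). Plates were inoculated and incubated at 37 °C for 24 h. A DMSO-with-inoculum control without drug was included. Growth was monitored visually and spectrophotometrically, in triplicate.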
# Pichia norvegensis = test: Antifungal activity against Candida mycoderma after 24 hrs by microbroth dilution method; format: functional
# Micrococcus luteus = test: Antibacterial activity against Micrococcus luteus by two-fold serial dilution method; format: functional; procedure, shortened: as §2
# Staphylococcus aureus [3] = test: Antibacterial activity against methicillin-resistant Staphylococcus aureus N315 by two-fold serial dilution method; format: functional; procedure, shortened: as §3
# Pseudomonas aeruginosa = test: Antibacterial activity against Pseudomonas aeruginosa by two-fold serial dilution method; format: functional; procedure, shortened: as §2
# Staphylococcus aureus [4] = test: Antibacterial activity against Staphylococcus aureus ATCC 25923 by two-fold serial dilution method; format: functional; procedure, shortened: as §2
# Shigella dysenteriae = test: Antibacterial activity against Shigella dysenteriae by two-fold serial dilution method; format: functional; procedure, shortened: as §3
# Cyberlindnera jadinii = test: Antifungal activity against Candida utilis after 24 hrs by microbroth dilution method; format: functional; details: Williopsis jadinii; procedure, shortened: as §1
# [5] = Aqueous solubility of the compound by UV-spectrophotometry; format: physicochemical
# [6] = Dissociation constant, pKa of the compound by UV-spectroscopy; format: physicochemical
# Procedure, shortened: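 DMSO stock at 4.0 × 10^-3 mol/L added to 2 mL of buffer, then shaken 10 min at room temperature. Buffers were acetate (pH 4.0–5.0), MES (5.5–6.5), HEPES (7.0–8.0) and CHES (8.5–9.4), each from 500 mM stocks. Scans ran 210–400 nm and were normalized. Absolute differences from the acid spectrum were summed at 244 and 308 nm, plotted against pH and fitted to obtain pKa.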
# Calf thymus DNA = test: Binding affinity to calf thymus DNA by UV-vis spectroscopy; format: nucleic-acid assay; details: Bos taurus
# Procedure, shortened: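 Calf thymus DNA held at a fixed concentration and titrated with increasing amounts of the compound. UV-vis absorption spectra were recorded at room temperature in 1.0 cm quartz cells, following the DNA band at 260 nm.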
# Aspergillus flavus = test: Antifungal activity against Aspergillus flavus ATCC 96918 after 24 hrs by microbroth dilution method
# [7] = Cytotoxicity against human A549 cells assessed as cell viability at 256 ug/ml after 24 hrs by CCK-8 assay; format: cell-based; details: read-out: Activity
# Procedure, shortened: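 A549 cells were plated and allowed to attach for 24 h, then medium with the compound was added. The compound came from DMSO stocks diluted in medium to 8, 16, 32, 64, 128 and 256 µg/mL. Cells were kept at 37 °C in 5% CO2. Viability was read by CCK-8 absorbance at 450 nm against a drug-free control, three replicates.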
SMILES,MIC (Candida albicans),logP [1],MIC (Saccharomyces cerevisiae),MIC (Escherichia coli),MIC (Streptococcus pneumoniae),MIC (Bacillus spizizenii),MIC [2],MIC (Pichia norvegensis),MIC (Micrococcus luteus),MIC (Staphylococcus aureus [3]),MIC (Pseudomonas aeruginosa),MIC (Staphylococcus aureus [4]),MIC (Shigella dysenteriae),MIC (Cyberlindnera jadinii),solubility [5],pKa [6],Activity (Calf thymus DNA),MIC (Aspergillus flavus),"viability at 24 h, 256 ug/ml [7]"
Cc1ncc([N+](=O)[O-])n1CC(O)Cn1cc(C(=O)O)c(=O)c2cc(F)cc(F)c21 (stereo not drawn),32 µg/mL,-0.21,64 µg/mL,4 µg/mL,16 µg/mL,4 µg/mL,16 µg/mL,128 µg/mL,2 µg/mL,2 µg/mL,2 µg/mL,16 µg/mL,4 µg/mL,512 µg/mL,570 µg/mL,5.33,–,–,–
CCn1cc(C(=O)O)c(=O)c2cc(F)c(N3CCNCC3)cc21 [NORFLOXACIN],–,–,–,–,1 µg/mL,1 µg/mL,4 µg/mL,–,–,–,–,–,–,–,–,–,Active,–,–
CCOC(=O)c1cn(CC2CO2)c2c(F)cccc2c1=O (racemic),–,–,–,–,–,32 µg/mL,2 µg/mL,64 µg/mL,–,–,–,–,–,512 µg/mL,–,–,–,512 µg/mL,–
Cc1ncc([N+](=O)[O-])n1CC(O)Cn1cc(C(=O)O)c(=O)c2cccc(F)c21 (stereo not drawn),256 µg/mL,-0.13,64 µg/mL,4 µg/mL,32 µg/mL,16 µg/mL,4 µg/mL,512 µg/mL,4 µg/mL,4 µg/mL,2 µg/mL,8 µg/mL,8 µg/mL,256 µg/mL,390 µg/mL,5.12,–,–,–
O=C(O)c1cn(CC(O)Cn2cnc([N+](=O)[O-])c2)c2ccc(F)cc2c1=O (stereo not drawn),64 µg/mL,–,64 µg/mL,8 µg/mL,8 µg/mL,16 µg/mL,8 µg/mL,256 µg/mL,16 µg/mL,8 µg/mL,8 µg/mL,16 µg/mL,8 µg/mL,128 µg/mL,–,–,–,–,–
Cc1ncc([N+](=O)[O-])n1CC(O)Cn1cc(C(=O)O)c(=O)c2cc(F)c(Cl)cc21 (stereo not drawn),64 µg/mL,0.18,128 µg/mL,2 µg/mL,8 µg/mL,8 µg/mL,128 µg/mL,256 µg/mL,64 µg/mL,4 µg/mL,16 µg/mL,32 µg/mL,16 µg/mL,512 µg/mL,430 µg/mL,5.14,–,–,–
CCOC(=O)c1cn(CC2CO2)c2cc(C(F)(F)F)ccc2c1=O (racemic),–,–,–,–,–,31 µg/mL,2 µg/mL,32 µg/mL,–,–,–,–,–,512 µg/mL,–,–,–,512 µg/mL,–
Cc1ccc2c(c1)c(=O)c(C(=O)O)cn2CC(O)Cn1cnc([N+](=O)[O-])c1 (stereo not drawn),16 µg/mL,–,4 µg/mL,16 µg/mL,32 µg/mL,1 µg/mL,4 µg/mL,64 µg/mL,8 µg/mL,8 µg/mL,1 µg/mL,0.5 µg/mL,4 µg/mL,256 µg/mL,–,–,–,–,> 83%
CCOC(=O)c1cn(CC2CO2)c2c(Cl)cc(Cl)cc2c1=O (racemic),–,–,–,–,–,2 µg/mL,2 µg/mL,1 µg/mL,–,–,–,–,–,512 µg/mL,–,–,–,512 µg/mL,–
O=C(O)c1cn(CC(O)Cn2cnc([N+](=O)[O-])c2)c2c(Cl)cc(Cl)cc2c1=O (stereo not drawn),256 µg/mL,–,128 µg/mL,8 µg/mL,8 µg/mL,4 µg/mL,16 µg/mL,64 µg/mL,8 µg/mL,16 µg/mL,8 µg/mL,8 µg/mL,8 µg/mL,256 µg/mL,–,–,–,–,–
Cc1ccc2c(c1)c(=O)c(C(=O)O)cn2CC(O)Cn1c([N+](=O)[O-])cnc1C (stereo not drawn),16 µg/mL,-0.03,2 µg/mL,1 µg/mL,4 µg/mL,8 µg/mL,8 µg/mL,256 µg/mL,1 µg/mL,4 µg/mL,2 µg/mL,8 µg/mL,8 µg/mL,512 µg/mL,390 µg/mL,6.43,–,–,> 83%
COc1ccc2c(c1)c(=O)c(C(=O)O)cn2CC(O)Cn1c([N+](=O)[O-])cnc1C (stereo not drawn),128 µg/mL,-0.24,256 µg/mL,64 µg/mL,64 µg/mL,32 µg/mL,8 µg/mL,512 µg/mL,512 µg/mL,8 µg/mL,512 µg/mL,32 µg/mL,32 µg/mL,128 µg/mL,400 µg/mL,5.72,–,–,–
O=C(O)c1cn(CC(O)Cn2cnc([N+](=O)[O-])c2)c2cc(Cl)c(F)cc2c1=O (stereo not drawn),128 µg/mL,–,64 µg/mL,32 µg/mL,16 µg/mL,8 µg/mL,2 µg/mL,128 µg/mL,8 µg/mL,8 µg/mL,4 µg/mL,16 µg/mL,16 µg/mL,256 µg/mL,–,–,–,–,–
Cc1ncc([N+](=O)[O-])n1CC(O)Cn1cc(C(=O)O)c(=O)c2cc(F)ccc21 (stereo not drawn),128 µg/mL,-0.13,64 µg/mL,8 µg/mL,8 µg/mL,16 µg/mL,32 µg/mL,256 µg/mL,2 µg/mL,2 µg/mL,4 µg/mL,8 µg/mL,1 µg/mL,512 µg/mL,380 µg/mL,5.18,–,–,–
O=C(O)c1cn(CC(O)Cn2cnc([N+](=O)[O-])c2)c2c(F)cccc2c1=O (stereo not drawn),128 µg/mL,–,64 µg/mL,4 µg/mL,32 µg/mL,4 µg/mL,32 µg/mL,128 µg/mL,4 µg/mL,4 µg/mL,8 µg/mL,16 µg/mL,8 µg/mL,512 µg/mL,–,–,–,–,–
Cc1ncc([N+](=O)[O-])n1CC(O)Cn1cc(C(=O)O)c(=O)c2cc(Cl)cc(Cl)c21 (stereo not drawn),128 µg/mL,0.22,64 µg/mL,32 µg/mL,16 µg/mL,8 µg/mL,32 µg/mL,256 µg/mL,16 µg/mL,32 µg/mL,8 µg/mL,16 µg/mL,16 µg/mL,256 µg/mL,350 µg/mL,5.26,–,–,–
